The values that follow come from ChEMBL document CHEMBL2069297, “Inhibition of galactosyltransferases by a novel class of donor analogues” (J Med Chem, 2012).

By pKi is commonly meant −log10 of the Ki, conventionally taken in molar units. What is called pIC50 is the negative decadic logarithm of the IC50, by convention in mol/L.

Data set [1] can be described thus: Inhibition of Neisseria meningitidis alpha-1,4-GalT after 15 mins by Dixon plot analysis. Summed up:
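Radiochemical transfer assay with DTT-activated N. meningitidis LgtC (0.010 ng): UDP-Gal 0.57 μM plus UDP-[3H]-Gal, Lacβ-O(CH2)8CO2Me 2 mM, DTT 1.7 mM, inhibitor 0–12.5 μM, in A/B buffer pH 7. Incubated 15 min at 37 °C, stopped with water.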

The target in data set [2] is N-acetyllactosaminide alpha-1,3-galactosyltransferase (Bos taurus, UniProt P14769). Kind of data set: Inhibition of alpha-1,3-GalT in bovine after 15 mins by Dixon plot analysis. Put shortly:
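Bovine α-1,3-GalT (1.3 μg) in A/B buffer pH 7 with UDP-Gal 76 μM plus UDP-[3H]-Gal, Lacβ-O(CH2)8CO2Me 500 μM, and inhibitor 0–62.5 μM. Incubated 15 min at 37 °C, stopped with water; radiolabeled galactose transfer measured.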

Data set [3] can be described thus: Inhibition of human GTB after 15 mins by Dixon plot analysis. Put shortly: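 Radiochemical assay on human GTB (0.049 ng): UDP-Gal 26 μM with UDP-[3H]-Gal, Fucα1,2Galβ-O(CH2)7CH3 acceptor 500 μM, inhibitor 0–62.5 μM, in A/B buffer pH 7. Incubated 15 min at 37 °C, then quenched with water.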
In data set [4] the target is T1, Beta-1,4-galactosyltransferase 1 (Bos taurus) (UniProt P08037).
T1 sequence (whole entry): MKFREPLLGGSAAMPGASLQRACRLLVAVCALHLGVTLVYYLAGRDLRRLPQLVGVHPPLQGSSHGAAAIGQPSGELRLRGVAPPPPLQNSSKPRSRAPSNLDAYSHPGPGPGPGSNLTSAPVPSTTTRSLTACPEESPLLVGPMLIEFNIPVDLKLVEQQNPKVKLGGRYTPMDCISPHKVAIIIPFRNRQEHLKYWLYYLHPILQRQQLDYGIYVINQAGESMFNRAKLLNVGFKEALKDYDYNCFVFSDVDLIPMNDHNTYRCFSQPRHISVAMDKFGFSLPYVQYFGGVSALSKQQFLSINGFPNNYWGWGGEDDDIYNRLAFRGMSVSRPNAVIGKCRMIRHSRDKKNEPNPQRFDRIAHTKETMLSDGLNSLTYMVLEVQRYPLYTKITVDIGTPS
The data set can be described thus: Ratio of Km for the compound to Km for UDP-Gal in bovine beta-1,4-GalT.

Data set [5] can be described thus: Drug uptake in human HL60 cell endoplasmic reticulum at 100 uM after 24 hrs by confocal fluorescence microscopy. The data set is classed as ADME, cell-based. The note with it: hl-60, 24 h. Put shortly: (§1)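 HL-60 cells were grown in RPMI 1640 with 16.7% (v/v) heat-inactivated FCS, L-glutamine and PenStrep. They were seeded at 10^6 cells/mL onto a glass coverslip and kept 24 h at 37 °C, 5% CO2 with the sodium-salt analogue at 100 μM. The coverslip was washed with medium to remove extracellular fluorophore. The compound's intrinsic blue fluorescence (λem 434 nm) was imaged by confocal microscopy at 364 nm.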

A short description of data set [6]: Drug uptake in human HL60 cell golgi apparatus at 100 uM after 24 hrs by confocal fluorescence microscopy. The data set is classed as ADME, cell-based. As to conditions: hl-60, 24 h. Put shortly:
as §1

Data set [7] concerns Neisseria meningitidis. Kind of data set: Binding affinity to Neisseria meningitidis alpha-1,4-GalT after 10 mins by fluorescence quenching assay. Put shortly: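 Titration of the fluorescent donor analogue (200 nM final) with LgtC protein stock diluted 1/5 to 1/640 (eight dilutions) in A/B buffer (50 mM MOPS pH 7.0, 20 mM MnCl2, 1 mg/mL BSA). Emission read after 10 min at 37 °C (excitation 350 nm, emission 430 nm) and plotted against enzyme dilution. Run in triplicate.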

The subject of data set [8] is Neisseria meningitidis. Kind of data set: Binding affinity to Neisseria meningitidis alpha-1,4-GalT by fluorescence quenching assay in presence of unlabeled UDP-Gal and UDP.
Data set [9] in a line: Binding affinity to Neisseria meningitidis alpha-1,4-GalT after 15 mins by competitive binding assay.

The structures appear in SMILES notation. pIC50, pKi: −log10 of the molar value. Calls of active or inactive are those of the source. No cut-off for these calls is given here.

N-acetyllactosaminide alpha-1,3-galactosyltransferase, sequence (P14769 whole entry): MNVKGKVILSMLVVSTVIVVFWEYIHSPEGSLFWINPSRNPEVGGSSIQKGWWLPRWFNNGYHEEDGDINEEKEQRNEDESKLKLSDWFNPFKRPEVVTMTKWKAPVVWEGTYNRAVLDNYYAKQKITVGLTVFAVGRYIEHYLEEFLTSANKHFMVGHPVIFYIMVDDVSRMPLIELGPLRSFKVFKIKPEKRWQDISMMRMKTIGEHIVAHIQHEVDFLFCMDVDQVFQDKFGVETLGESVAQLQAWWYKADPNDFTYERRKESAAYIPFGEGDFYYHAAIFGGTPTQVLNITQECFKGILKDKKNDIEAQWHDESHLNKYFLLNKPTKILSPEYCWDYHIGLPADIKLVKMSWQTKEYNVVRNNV

As to `O=c1[nH]c(=O)n([C@@H]2O[C@H](COP(=O)(O)OP(=O)(O)O[C@H]3O[C@H](CO)[C@H](O)[C@H](O)[C@H]3O)[C@@H](O)[C@H]2O)cc1-c1ccccc1`, the figures for the pKi in data set [1], in data set [2] and in data set [3] were 5.22, 4.12 and 4.32, respectively. The Ratio in data set [4] came out at 6.
Consider `O=Cc1ccc(-c2cn([C@@H]3O[C@H](COP(=O)([O-])OP(=O)([O-])CC[C@H]4O[C@H](CO)[C@H](O)[C@H](O)[C@H]4O)[C@@H](O)[C@H]3O)c(=O)[nH]c2=O)s1.[Na+].[Na+]`, for which the Drug uptake entry in data set [5] and in data set [6] was “Active” throughout.
In the case of `O=Cc1ccc(-c2cn([C@@H]3O[C@H](COP(=O)(O)OP(=O)(O)O[C@H]4O[C@H](CO)[C@H](O)[C@H](O)[C@H]4O)[C@@H](O)[C@H]3O)c(=O)[nH]c2=O)s1` [listing 1 of 2 here], the Ratio in [4] came to 2.
`O=c1[nH]c(=O)n([C@@H]2O[C@H](COP(=O)(O)OP(=O)(O)O[C@H]3O[C@H](CO)[C@H](O)[C@H](O)[C@H]3O)[C@@H](O)[C@H]2O)cc1-c1ccco1`: the pKi in [1] was 5.72; in data set [2] it was 4.05; in data set [3], 4.48. Besides, in data set [4], the Ratio was 2.
For the compound `O=Cc1ccc(-c2cn([C@@H]3O[C@H](COP(=O)(O)OP(=O)(O)CC[C@H]4O[C@H](CO)[C@H](O)[C@H](O)[C@H]4O)[C@@H](O)[C@H]3O)c(=O)[nH]c2=O)s1` [listing 1 of 2 here], the negative-log Ki (pKi) in data set [1] is 5.77; in data set [2], 4.74; in [3], 5.42.
For `COc1ccc(-c2cn([C@@H]3O[C@H](COP(=O)(O)OP(=O)(O)O[C@H]4O[C@H](CO)[C@H](O)[C@H](O)[C@H]4O)[C@@H](O)[C@H]3O)c(=O)[nH]c2=O)cc1`, the Ratio in data set [4] is 3.3.
In the case of `O=Cc1ccc(-c2cn([C@@H]3O[C@H](COP(=O)([O-])OP(=O)([O-])O[C@H]4O[C@H](CO)[C@H](O)[C@H](O)[C@H]4O)[C@@H](O)[C@H]3O)c(=O)[nH]c2=O)s1.[Na+].[Na+]`, the Drug uptake entry in data set [5] and in data set [6] was “Active” throughout.
Consider `O=Cc1ccc(-c2cn([C@@H]3O[C@H](COP(=O)(O)OP(=O)(O)O[C@H]4O[C@H](CO)[C@H](O)[C@H](O)[C@H]4O)[C@@H](O)[C@H]3O)c(=O)[nH]c2=O)s1` [listing 2 of 2 here], for which the pKi in data set [1] was 6.35; in data set [3], 5.62.
For `O=Cc1ccc(-c2cn([C@@H]3O[C@H](COP(=O)(O)OP(=O)(O)CC[C@H]4O[C@H](CO)[C@H](O)[C@H](O)[C@H]4O)[C@@H](O)[C@H]3O)c(=O)[nH]c2=O)s1` [listing 2 of 2 here], in data set [7], the Activity result is “Dose-dependent effect”. Moreover, the outcome in data set [8] was inactive.
As for `O=c1ccn([C@@H]2O[C@H](COP(=O)(O)OP(=O)(O)O)[C@@H](O)[C@H]2O)c(=O)[nH]1` [URIDINE_DIPHOSPHATE], the pIC50 in data set [9] was 4.34.
